# From ChEMBL document CHEMBL1149435, “Inactivation of S-adenosyl-L-homocysteine hydrolase by 6'-cyano-5',6'-didehydro-6'-deoxyhomoadenosine and 6'-chloro-6'-cyano-5',6'-didehydro-6'-deoxyhomoadenosine. Antiviral and cytotoxic effects” (J Med Chem, 2006)
# Columns and labels:
# [1] = system: Cytomegalovirus; test: Antiviral activity against Cytomegalovirus AD169 in human embryonic lung cells; type: functional, organism-based; conditions: Human betaherpesvirus 5, AD169, lung
# Method in brief: (§1)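 Human embryonic lung cell cultures were infected with cytomegalovirus, and the effect on viral plaque formation was scored. EC50 is the concentration, in µg/mL, that reduced virus plaque formation by 50%.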
# [2] = system: Cytomegalovirus; test: Antiviral activity against Cytomegalovirus Davis in human embryonic lung cells; type: functional, organism-based; conditions: Human betaherpesvirus 5, Davis; method in brief: as §1
# [3] = system: HEL; test: Cytotoxicity as determined by alteration in the cell morphology of HEL cells; type: functional; conditions: Homo sapiens
# Method in brief: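 Human embryonic lung cells were examined by microscope for changes in morphology. MCC is the minimum concentration, in µg/mL, that caused a microscopically detectable alteration of cell morphology.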
# [4] = system: Human alphaherpesvirus 3; test: Antiviral activity against TK- VZV 07/10 in human embryonic lung cells; type: functional, organism-based; conditions: Human alphaherpesvirus 3, 07/10, lung
# [5] = system: HEL; test: Cytotoxicity against HEL cells; type: functional; conditions: Homo sapiens
# Method in brief: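 Cytotoxicity was measured in human embryonic lung cells as inhibition of cell growth. CC50 is the concentration, in µg/mL, that reduced cell growth by 50%.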
# [6] = system: Human alphaherpesvirus 3; test: Antiviral activity against TK+ VZV OKA in human embryonic lung cells; type: functional, organism-based; conditions: Human alphaherpesvirus 3, OKA
# [7] = molecular target: Adenosylhomocysteinase (Homo sapiens, UniProt P23526); test: Inhibitory activity against AdoHcy Hydrolase
# Method in brief: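 Purified recombinant placental AdoHcy hydrolase was preincubated with inhibitor at several concentrations in assay buffer at 37 °C. Remaining activity was measured in the synthetic direction. Ki and kinact came from the Kitz–Wilson method. […] Irreversibility was checked by 24 h dialysis.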
# Adenosylhomocysteinase, sequence (P23526 whole entry): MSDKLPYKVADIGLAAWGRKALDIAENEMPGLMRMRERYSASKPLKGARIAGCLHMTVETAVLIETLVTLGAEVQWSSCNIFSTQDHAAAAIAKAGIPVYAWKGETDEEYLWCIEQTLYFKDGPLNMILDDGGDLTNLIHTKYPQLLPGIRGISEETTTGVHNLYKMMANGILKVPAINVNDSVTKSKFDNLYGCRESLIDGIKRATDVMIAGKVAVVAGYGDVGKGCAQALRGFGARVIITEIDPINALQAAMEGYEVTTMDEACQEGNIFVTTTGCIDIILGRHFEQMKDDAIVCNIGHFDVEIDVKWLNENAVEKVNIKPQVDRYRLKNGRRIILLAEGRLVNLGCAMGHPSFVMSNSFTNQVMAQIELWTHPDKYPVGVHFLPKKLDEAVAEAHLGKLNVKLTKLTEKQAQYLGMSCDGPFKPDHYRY
Structure (SMILES),EC50 [1] [µg/mL],EC50 [2] [µg/mL],MCC [3] [µg/mL],EC50 [4] [µg/mL],CC50 [5] [µg/mL],EC50 [6] [µg/mL],Ki [7] [µM]
N#C/C=C\[C@H]1O[C@@H](n2cnc3c(N)ncnc32)[C@H](O)[C@@H]1O,> 20,> 20,100,> 20,> 20,> 20,–
N#C/C=C/[C@H]1O[C@@H](n2cnc3c(N)ncnc32)[C@H](O)[C@@H]1O,> 20,> 20,≥ 20,> 20,11,> 20,–
N#C/C(Cl)=C\[C@H]1O[C@@H](n2cnc3c(N)ncnc32)[C@H](O)[C@@H]1O,> 20,> 20,100,17,1.2,11,17
Nc1nc2c(ncn2COCCO)c(=O)[nH]1 [ACYCLOVIR],–,–,> 400,–,118,–,–
O=c1[nH]c(=O)n([C@H]2C[C@H](O)[C@@H](CO)O2)cc1/C=C/Br [BRIVUDINE],–,–,> 400,149,> 200,0.0051,–
Nc1ccn(C[C@@H](CO)OCP(=O)(O)O)c(=O)n1.O.O [CIDOFOVIR],0.49,0.64,≥ 400,–,23,–,–
Nc1nc2c(ncn2COC(CO)CO)c(=O)[nH]1 [GANCICLOVIR],3.2,3.2,≥ 400,–,34,–,–
